{"source": "ChEMBL document CHEMBL2146434", "about": "“Synthesis and biological evaluation of new amino acid and dipeptide derivatives of neocryptolepine as anticancer agents” (J Med Chem, 2012)", "key": {"Mus musculus [1]": {"test_system": "Mus musculus", "assay": "Toxicity in C57BL/6 mouse xenografted with mouse LLC cells assessed as body weight loss at 30 mg/kg/day, sc administered on day 9 to day 12 of tumor implantation", "assay_type": "organism-based", "parameters": "route subcutaneous", "settings": "in vivo", "method_in_brief": "(§1)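 Mouse Lewis lung carcinoma (LLC) cells inoculated sc into mice. Daily dosing from day 9: 15 mg kg⁻¹ day⁻¹ through day 13 or 30 mg kg⁻¹ day⁻¹ through day 12; 25 or 50 mg kg⁻¹ day⁻¹ through day 13. Route is given as ip in tables and text but sc in figure legends. Body weight monitored for loss alongside tumor growth. Single 100 mg/kg cyclophosphamide dose as cytostatic control.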"}, "Mus musculus [2]": {"test_system": "Mus musculus", "assay": "Toxicity in C57BL/6 mouse xenografted with mouse LLC cells assessed as body weight loss at 15 mg/kg/day, sc administered on day 9 to day 13 of tumor implantation", "assay_type": "organism-based", "parameters": "route subcutaneous", "settings": "in vivo", "method_in_brief": "(§2)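 Body weight was tracked in C57BL/6 mice bearing subcutaneously inoculated LLC during therapy given daily from day 9 to day 13. A single 100 mg/kg dose of cyclophosphamide served as the cytostatic control group.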"}, "Mus musculus [3]": {"test_system": "Mus musculus", "assay": "Toxicity in C57BL/6 mouse xenografted with mouse LLC cells assessed as body weight loss at 30 mg/kg/day, ip administered on day 9 to day 12 of tumor implantation", "assay_type": "organism-based", "parameters": "route intraperitoneal", "settings": "in vivo", "method_in_brief": "as §1"}, "KB": {"test_system": "KB", "assay": "Cytotoxicity against human KB cells after 72 hrs by SRB assay", "assay_type": "functional, cell-based"}, "A549": {"test_system": "A549", "assay": "Cytotoxicity against human A549 cells after 72 hrs by SRB assay", "assay_type": "functional, cell-based", "settings": "A549, 72 h", "method_in_brief": "(§3)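 IC50 is the compound concentration giving 50% inhibition of cell proliferation. It was determined on normal mouse BALB/3T3 fibroblasts and on human A549, MCF-7 and LoVo cancer lines, with doxorubicin hydrochloride and DiMIQ as reference compounds.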"}, "MCF7": {"test_system": "MCF7", "assay": "Cytotoxicity against human MCF7 cells after 72 hrs by SRB assay", "assay_type": "functional, cell-based", "settings": "MCF7, 72 h", "method_in_brief": "as §3"}, "LoVo": {"test_system": "LoVo", "assay": "Cytotoxicity against human LoVo cells after 72 hrs by SRB assay", "assay_type": "functional, cell-based", "method_in_brief": "as §3"}, "[4]": {"test_system": "Lewis lung carcinoma cell line", "assay": "Antineoplastic activity against mouse LLC cells xenografted in C57BL/6 mouse assessed as tumor growth inhibition at 25 mg/kg/day, ip administered on day 9 to day 13 of tumor implantation measured on day 11", "assay_type": "functional", "settings": "route intraperitoneal, read-out: TGI", "method_in_brief": "(§4)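 Mice bore Lewis lung carcinoma (LLC) inoculated subcutaneously and received test agents intraperitoneally at 15–50 mg kg⁻¹ day⁻¹ from day 9 or day 10. A single 100 mg/kg cyclophosphamide dose was the cytostatic control. Tumor growth was followed as the group median, and TGI% was calculated from medians versus untreated controls. Significance was tested by nonparametric Kruskal–Wallis multiple comparison, p < 0.05.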"}, "[5]": {"test_system": "Lewis lung carcinoma cell line", "assay": "Antineoplastic activity against mouse LLC cells xenografted in C57BL/6 mouse assessed as tumor growth inhibition at 25 mg/kg/day, ip administered on day 9 to day 13 of tumor implantation measured on day 14", "assay_type": "functional", "settings": "route intraperitoneal, read-out: TGI", "method_in_brief": "as §4"}, "[6]": {"test_system": "Lewis lung carcinoma cell line", "assay": "Antineoplastic activity against mouse LLC cells xenografted in C57BL/6 mouse assessed as tumor growth inhibition at 25 mg/kg/day, ip administered on day 9 to day 13 of tumor implantation measured on day 16", "assay_type": "functional", "settings": "route intraperitoneal, read-out: TGI", "method_in_brief": "as §4"}, "[7]": {"test_system": "Lewis lung carcinoma cell line", "assay": "Antineoplastic activity against mouse LLC cells xenografted in C57BL/6 mouse assessed as tumor growth inhibition at 25 mg/kg/day, ip administered on day 9 to day 13 of tumor implantation measured on day 18", "assay_type": "functional", "settings": "route intraperitoneal, read-out: TGI", "method_in_brief": "as §4"}, "[8]": {"test_system": "Lewis lung carcinoma cell line", "assay": "Antineoplastic activity against mouse LLC cells xenografted in C57BL/6 mouse assessed as tumor growth inhibition at 25 mg/kg/day, ip administered on day 9 to day 13 of tumor implantation measured on day 21", "assay_type": "functional", "settings": "route intraperitoneal, read-out: TGI", "method_in_brief": "as §4"}, "[9]": {"test_system": "Lewis lung carcinoma cell line", "assay": "Antineoplastic activity against mouse LLC cells xenografted in C57BL/6 mouse assessed as tumor growth inhibition at 25 mg/kg/day, ip administered on day 9 to day 13 of tumor implantation measured on day 23", "assay_type": "functional", "settings": "route intraperitoneal, read-out: TGI", "method_in_brief": "as §4"}, "[10]": {"test_system": "Lewis lung carcinoma cell line", "assay": "Antineoplastic activity against mouse LLC cells xenografted in C57BL/6 mouse assessed as tumor growth inhibition at 50 mg/kg/day, ip administered on day 9 to day 13 of tumor implantation measured on day 11", "assay_type": "functional", "settings": "route intraperitoneal, read-out: TGI", "method_in_brief": "as §4"}, "[11]": {"test_system": "Lewis lung carcinoma cell line", "assay": "Antineoplastic activity against mouse LLC cells xenografted in C57BL/6 mouse assessed as tumor growth inhibition at 50 mg/kg/day, ip administered on day 9 to day 13 of tumor implantation measured on day 14", "assay_type": "functional", "settings": "route intraperitoneal, read-out: TGI", "method_in_brief": "as §4"}, "[12]": {"test_system": "Lewis lung carcinoma cell line", "assay": "Antineoplastic activity against mouse LLC cells xenografted in C57BL/6 mouse assessed as tumor growth inhibition at 50 mg/kg/day, ip administered on day 9 to day 13 of tumor implantation measured on day 16", "assay_type": "functional", "settings": "route intraperitoneal, read-out: TGI", "method_in_brief": "as §4"}, "[13]": {"test_system": "Lewis lung carcinoma cell line", "assay": "Antineoplastic activity against mouse LLC cells xenografted in C57BL/6 mouse assessed as tumor growth inhibition at 50 mg/kg/day, ip administered on day 9 to day 13 of tumor implantation measured on day 18", "assay_type": "functional", "settings": "route intraperitoneal, read-out: TGI", "method_in_brief": "as §4"}, "[14]": {"test_system": "Lewis lung carcinoma cell line", "assay": "Antineoplastic activity against mouse LLC cells xenografted in C57BL/6 mouse assessed as tumor growth inhibition at 50 mg/kg/day, ip administered on day 9 to day 13 of tumor implantation measured on day 21", "assay_type": "functional", "settings": "route intraperitoneal, read-out: TGI", "method_in_brief": "as §4"}, "[15]": {"test_system": "Lewis lung carcinoma cell line", "assay": "Antineoplastic activity against mouse LLC cells xenografted in C57BL/6 mouse assessed as tumor growth inhibition at 50 mg/kg/day, ip administered on day 9 to day 13 of tumor implantation measured on day 23", "assay_type": "functional", "settings": "route intraperitoneal, read-out: TGI", "method_in_brief": "as §4"}, "Mus musculus [16]": {"test_system": "Mus musculus", "assay": "Toxicity in C57BL/6 mouse xenografted with mouse LLC cells assessed as body weight loss at 15 mg/kg/day, ip administered on day 9 to day 13 of tumor implantation", "assay_type": "organism-based", "parameters": "route intraperitoneal", "settings": "in vivo", "method_in_brief": "as §2"}, "Mus musculus [17]": {"test_system": "Mus musculus", "assay": "Toxicity in C57BL/6 mouse xenografted with mouse LLC cells assessed as body weight loss at 25 mg/kg/day, sc administered on day 9 to day 13 of tumor implantation", "assay_type": "organism-based", "parameters": "route subcutaneous", "settings": "in vivo", "method_in_brief": "as §2"}, "Mus musculus [18]": {"test_system": "Mus musculus", "assay": "Toxicity in C57BL/6 mouse xenografted with mouse LLC cells assessed as body weight loss at 50 mg/kg/day, sc administered on day 9 to day 13 of tumor implantation", "assay_type": "organism-based", "parameters": "route subcutaneous", "settings": "in vivo", "method_in_brief": "as §1"}, "[19]": {"assay": "Dissociation constant, pKa of the compound in PBS buffer at 5 uM at pH 2 to 10 by UV-spectrophotometric analysis", "assay_type": "physicochemical", "method_in_brief": "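UV spectrophotometric titration at a final compound concentration of 5 μM. At this concentration the absorbance–concentration relationship stayed linear. pKa was read from spectral changes across pH.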"}, "[20]": {"assay": "Octanol-water partition coefficient, log P of the compound in citric buffer at pH 2.5 by spectrophotometric analysis", "assay_type": "physicochemical", "method_in_brief": "(§5)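 Octanol–water partitioning, with log P defined as log(C_octanol/C_water). Compound in the aqueous phase was measured spectrophotometrically, and octanol content was obtained by subtracting the supernatant concentration from the total. Values are the mean of two independent experiments, each run in triplicate.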"}, "[21]": {"assay": "Octanol-water partition coefficient, log P of the compound in PBS buffer at pH 7.4 by spectrophotometric analysis", "assay_type": "physicochemical", "method_in_brief": "as §5"}, "[22]": {"assay": "Toxicity in human erythrocytes assessed as hemolysis at 0.3 mM after 30 mins by spectrophotometric analysis", "assay_type": "cell-based, Erythrocyte", "settings": "read-out: Activity", "method_in_brief": "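Human erythrocyte suspension under isotonic conditions (pH 7.4, hematocrit 50%). Compound added across a concentration series and incubated 30 min at 37 °C before hemolysis was scored. Mean ± SD of three individual determinations. Statistics by Mann–Whitney U test, p < 0.05.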"}, "[23]": {"assay": "Solubility of the compound in water", "assay_type": "physicochemical", "settings": "buffer"}, "Mus musculus [24]": {"test_system": "Mus musculus", "assay": "Toxicity in C57BL/6 mouse xenografted with mouse LLC cells at 25 to 50 mg/kg/day, ip administered on day 9 to day 13 of tumor implantation", "assay_type": "organism-based", "parameters": "route intraperitoneal", "settings": "in vivo", "method_in_brief": "as §1"}}, "data": [{"smiles": "Cc1c2c3cc(NC(=O)CNC(=O)CN)ccc3nc-2n(C)c2ccccc12.Cl.Cl", "values": [{"measurement": "Activity", "setting": "Mus musculus [1]", "result": "<= 15%"}, {"measurement": "Activity", "setting": "Mus musculus [2]", "result": "<= 15%"}, {"measurement": "Activity", "setting": "Mus musculus [3]", "result": "<= 15%"}, {"measurement": "IC50", "setting": "KB", "result": 4.65, "unit": "µM"}, {"measurement": "IC50", "setting": "A549", "result": 900, "unit": "nM"}, {"measurement": "IC50", "setting": "MCF7", "result": 2700, "unit": "nM"}, {"measurement": "IC50", "setting": "LoVo", "result": 730, "unit": "nM"}, {"measurement": "inhibition in vivo at 25 mg/kg/day", "setting": "[4]", "result": 37.4, "unit": "%"}, {"measurement": "inhibition in vivo at 25 mg/kg/day", "setting": "[5]", "result": 31.8, "unit": "%"}, {"measurement": "inhibition in vivo at 25 mg/kg/day", "setting": "[6]", "result": 27.2, "unit": "%"}, {"measurement": "inhibition in vivo at 25 mg/kg/day", "setting": "[7]", "result": 22.4, "unit": "%"}, {"measurement": "inhibition in vivo at 25 mg/kg/day", "setting": "[8]", "result": 28, "unit": "%"}, {"measurement": "inhibition in vivo at 25 mg/kg/day", "setting": "[9]", "result": 35.8, "unit": "%"}, {"measurement": "inhibition in vivo at 50 mg/kg/day", "setting": "[10]", "result": 46.9, "unit": "%"}, {"measurement": "inhibition in vivo at 50 mg/kg/day", "setting": "[11]", "result": 62.6, "unit": "%"}, {"measurement": "inhibition in vivo at 50 mg/kg/day", "setting": "[12]", "result": 52.2, "unit": "%"}, {"measurement": "inhibition in vivo at 50 mg/kg/day", "setting": "[13]", "result": 38.3, "unit": "%"}, {"measurement": "inhibition in vivo at 50 mg/kg/day", "setting": "[14]", "result": 29.3, "unit": "%"}, {"measurement": "inhibition in vivo at 50 mg/kg/day", "setting": "[15]", "result": 42.9, "unit": "%"}, {"measurement": "Activity", "setting": "Mus musculus [16]", "result": "<= 15%"}, {"measurement": "Activity", "setting": "Mus musculus [17]", "result": "<= 15%"}, {"measurement": "Activity", "setting": "Mus musculus [18]", "result": "<= 15%"}, {"measurement": "pKa at 5 µM", "setting": "[19]", "result": 7.5}, {"measurement": "logP", "setting": "[20]", "result": -1.9}, {"measurement": "logD", "setting": "[21]", "result": -0.2}, {"measurement": "hemolysis at 0.5 h, 300 µM", "setting": "[22]", "result": 9.97, "unit": "%"}, {"measurement": "solubility", "setting": "[23]", "result": "soluble"}, {"measurement": "Activity", "setting": "Mus musculus [24]", "result": "Non-toxic"}]}]}
